Measured values reported in ChEMBL document CHEMBL1135438, “Synthesis and pharmacological characterization of novel analogues of the nicotinic acetylcholine receptor agonist (+/-)-UB-165” (J Med Chem, 2002).

Assays:
[1] = Compound was tested for its potency at Nicotinic acetylcholine receptor alpha3-beta4 relative to that of Nicotinic acetylcholine receptor alpha4-beta2
[2] = target: T1, Neuronal acetylcholine receptor; alpha3/beta4 (Rattus norvegicus, UniProt P04757+P12392); test: Activation potency at Nicotinic acetylcholine receptor alpha3beta4, expressed as concentration required to achieve a half maximal activation; assay type: protein-complex assay
Outline: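 Rat α3β4 nAChR stably expressed in L cells, induced 7–10 days with 1 μM dexamethasone; cells loaded with 5 μM fluo-3 (1 h, room temperature, dark). Agonist given in high-calcium buffer (75 mM CaCl2, pH 7.4), fluorescence followed 16 s.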

[3] = target: T1, Neuronal acetylcholine receptor; alpha3/beta4; test: Binding affinity at rat brain Nicotinic acetylcholine receptor alpha3-beta4
[4] = target: Neuronal acetylcholine receptor subunit alpha-7 (Rattus norvegicus, UniProt Q05941); test: Binding affinity at rat brain Nicotinic acetylcholine receptor alpha7
[5] = target: Neuronal acetylcholine receptor subunit alpha-7 (Rattus norvegicus) (UniProt Q05941); test: Compound was tested for its potency at Nicotinic acetylcholine receptor alpha-7 relative to that of Nicotinic acetylcholine receptor alpha4-beta2
[6] = target: Neuronal acetylcholine receptor; alpha4/beta2 (Rattus norvegicus, UniProt P09483+P12390); test: Binding affinity at rat brain Nicotinic acetylcholine receptor alpha4-beta2
Outline: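 Rat brain P2 membranes (250 μg protein) competed against 10 nM (–)-[3H]nicotine, 30 min room temperature then 1 h at 4 °C; filtration. Nonspecific binding with 1 mM (–)-nicotine.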

[7] = Ratio of Ki (binding affinity) relative to activation potency

Neuronal acetylcholine receptor subunit alpha-7 (Rattus norvegicus), sequence (Q05941 whole entry): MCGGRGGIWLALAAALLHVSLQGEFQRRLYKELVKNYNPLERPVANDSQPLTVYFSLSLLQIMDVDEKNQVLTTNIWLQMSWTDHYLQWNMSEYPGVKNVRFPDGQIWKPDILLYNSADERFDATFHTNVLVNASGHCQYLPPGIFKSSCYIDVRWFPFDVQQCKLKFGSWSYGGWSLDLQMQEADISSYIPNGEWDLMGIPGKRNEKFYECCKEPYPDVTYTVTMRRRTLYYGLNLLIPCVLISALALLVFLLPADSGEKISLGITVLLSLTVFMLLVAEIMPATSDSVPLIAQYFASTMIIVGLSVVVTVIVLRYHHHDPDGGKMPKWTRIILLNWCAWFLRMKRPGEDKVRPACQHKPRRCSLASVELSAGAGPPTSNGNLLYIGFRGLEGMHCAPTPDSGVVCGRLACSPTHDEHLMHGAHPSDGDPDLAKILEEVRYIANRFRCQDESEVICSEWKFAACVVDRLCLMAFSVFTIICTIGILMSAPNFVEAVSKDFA
Neuronal acetylcholine receptor subunit alpha-7, sequence (Q05941 whole entry): as above
T1 sequence (P04757 whole entry): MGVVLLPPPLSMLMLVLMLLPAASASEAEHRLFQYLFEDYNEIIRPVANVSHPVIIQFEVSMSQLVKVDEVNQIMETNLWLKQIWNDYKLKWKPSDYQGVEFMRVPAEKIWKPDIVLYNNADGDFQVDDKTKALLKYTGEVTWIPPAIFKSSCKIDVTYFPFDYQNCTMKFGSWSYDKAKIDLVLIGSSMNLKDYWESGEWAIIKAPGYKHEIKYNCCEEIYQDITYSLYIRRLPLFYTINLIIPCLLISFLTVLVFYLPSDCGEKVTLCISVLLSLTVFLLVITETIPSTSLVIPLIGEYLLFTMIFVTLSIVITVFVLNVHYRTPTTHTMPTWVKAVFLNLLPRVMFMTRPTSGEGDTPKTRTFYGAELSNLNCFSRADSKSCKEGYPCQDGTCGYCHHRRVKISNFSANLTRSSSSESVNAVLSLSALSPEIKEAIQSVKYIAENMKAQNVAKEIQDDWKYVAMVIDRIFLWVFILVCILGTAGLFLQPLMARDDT
T1 sequence (P12392 whole entry): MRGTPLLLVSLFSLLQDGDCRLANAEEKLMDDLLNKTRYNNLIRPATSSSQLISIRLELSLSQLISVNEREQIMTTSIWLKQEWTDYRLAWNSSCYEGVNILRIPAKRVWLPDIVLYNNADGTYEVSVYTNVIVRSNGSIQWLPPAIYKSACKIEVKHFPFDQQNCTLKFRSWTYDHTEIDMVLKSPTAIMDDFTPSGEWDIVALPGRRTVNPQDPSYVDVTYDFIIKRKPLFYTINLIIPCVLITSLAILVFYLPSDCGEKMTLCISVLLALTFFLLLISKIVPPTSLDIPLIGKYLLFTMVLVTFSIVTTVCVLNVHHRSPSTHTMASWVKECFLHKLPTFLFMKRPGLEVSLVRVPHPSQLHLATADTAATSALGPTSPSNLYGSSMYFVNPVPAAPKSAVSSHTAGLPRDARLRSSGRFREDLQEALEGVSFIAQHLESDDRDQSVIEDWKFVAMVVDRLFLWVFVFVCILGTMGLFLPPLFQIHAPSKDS
Neuronal acetylcholine receptor; alpha4/beta2, sequence (P09483 whole entry): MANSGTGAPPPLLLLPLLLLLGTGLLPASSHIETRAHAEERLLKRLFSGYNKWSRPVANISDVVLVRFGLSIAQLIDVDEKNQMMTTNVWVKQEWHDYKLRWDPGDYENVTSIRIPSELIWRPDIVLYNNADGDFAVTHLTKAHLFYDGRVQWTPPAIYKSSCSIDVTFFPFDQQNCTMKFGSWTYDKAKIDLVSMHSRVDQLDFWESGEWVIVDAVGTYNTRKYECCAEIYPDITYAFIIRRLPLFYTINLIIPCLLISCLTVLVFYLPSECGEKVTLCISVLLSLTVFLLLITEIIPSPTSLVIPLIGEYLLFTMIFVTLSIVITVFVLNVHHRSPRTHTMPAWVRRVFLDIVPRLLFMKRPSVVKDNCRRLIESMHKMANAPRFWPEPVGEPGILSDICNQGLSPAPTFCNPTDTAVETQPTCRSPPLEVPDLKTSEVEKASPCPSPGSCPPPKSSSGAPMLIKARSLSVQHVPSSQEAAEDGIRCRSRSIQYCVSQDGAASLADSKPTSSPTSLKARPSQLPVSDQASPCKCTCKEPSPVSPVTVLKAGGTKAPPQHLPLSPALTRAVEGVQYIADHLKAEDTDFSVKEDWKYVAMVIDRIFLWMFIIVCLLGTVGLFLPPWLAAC
Neuronal acetylcholine receptor; alpha4/beta2, sequence (P12390 whole entry): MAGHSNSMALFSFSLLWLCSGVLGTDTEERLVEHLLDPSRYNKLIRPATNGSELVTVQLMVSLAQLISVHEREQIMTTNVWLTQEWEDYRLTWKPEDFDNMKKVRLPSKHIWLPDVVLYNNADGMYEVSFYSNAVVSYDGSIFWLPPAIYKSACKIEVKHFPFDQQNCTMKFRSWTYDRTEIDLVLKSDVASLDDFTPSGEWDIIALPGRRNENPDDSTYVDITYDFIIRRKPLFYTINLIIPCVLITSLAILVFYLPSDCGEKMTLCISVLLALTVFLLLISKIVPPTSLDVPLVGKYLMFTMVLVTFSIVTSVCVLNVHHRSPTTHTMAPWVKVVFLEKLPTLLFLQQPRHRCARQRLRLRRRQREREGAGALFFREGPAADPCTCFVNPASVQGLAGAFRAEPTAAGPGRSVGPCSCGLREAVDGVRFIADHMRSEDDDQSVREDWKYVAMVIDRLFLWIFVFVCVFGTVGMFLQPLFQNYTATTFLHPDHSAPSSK

SMILES | Affinity ratio [1] | EC50 [2] [nM] | Ki [3] [nM] | Ki [4] [nM] | Affinity ratio [5] | Ki [6] [nM] | Ratio [7]
C1=C(c2ccccn2)C2CC[C@H](CC1)N2 | 6.8 | > 100000 | 10500 | 47500 | 31 | – | –
C1=C(c2cccnc2)C2CC[C@H](CC1)N2 | – | – | – | 89 | – | 0.43 | –
C1=C(c2cccnn2)C2CC[C@H](CC1)N2 | 20 | 4190 | 306 | 68.4 | 118 | 2.6 | 14
Clc1ccc(C2=CCCC3CCC2N3)cn1 (racemic) | – | – | – | 2760 | – | – | –
C1=C(c2cncnc2)C2CC[C@H](CC1)N2 | 96 | 3890 | 236 | 1710 | 696 | 2.45 | 16
C1=C(c2cnccn2)C2CC[C@H](CC1)N2 | 49 | > 100000 | 2850 | 5770 | 100 | 58 | –
C1=C(c2ccncc2)C2CC[C@H](CC1)N2 | 2 | > 100000 | 22000 | > 50000 | – | 11000 | –
